The source of these data is ChEMBL document CHEMBL4622949, “A chalcone derivative binds a putative allosteric site of YopH: Inhibition of a virulence factor of Yersinia” (Bioorg Med Chem Lett, 2020).

Series [1] concerns the target T1, Tyrosine-protein phosphatase non-receptor type 22 (Homo sapiens, UniProt Q9Y2R2).
T1 sequence (Q9Y2R2 whole entry): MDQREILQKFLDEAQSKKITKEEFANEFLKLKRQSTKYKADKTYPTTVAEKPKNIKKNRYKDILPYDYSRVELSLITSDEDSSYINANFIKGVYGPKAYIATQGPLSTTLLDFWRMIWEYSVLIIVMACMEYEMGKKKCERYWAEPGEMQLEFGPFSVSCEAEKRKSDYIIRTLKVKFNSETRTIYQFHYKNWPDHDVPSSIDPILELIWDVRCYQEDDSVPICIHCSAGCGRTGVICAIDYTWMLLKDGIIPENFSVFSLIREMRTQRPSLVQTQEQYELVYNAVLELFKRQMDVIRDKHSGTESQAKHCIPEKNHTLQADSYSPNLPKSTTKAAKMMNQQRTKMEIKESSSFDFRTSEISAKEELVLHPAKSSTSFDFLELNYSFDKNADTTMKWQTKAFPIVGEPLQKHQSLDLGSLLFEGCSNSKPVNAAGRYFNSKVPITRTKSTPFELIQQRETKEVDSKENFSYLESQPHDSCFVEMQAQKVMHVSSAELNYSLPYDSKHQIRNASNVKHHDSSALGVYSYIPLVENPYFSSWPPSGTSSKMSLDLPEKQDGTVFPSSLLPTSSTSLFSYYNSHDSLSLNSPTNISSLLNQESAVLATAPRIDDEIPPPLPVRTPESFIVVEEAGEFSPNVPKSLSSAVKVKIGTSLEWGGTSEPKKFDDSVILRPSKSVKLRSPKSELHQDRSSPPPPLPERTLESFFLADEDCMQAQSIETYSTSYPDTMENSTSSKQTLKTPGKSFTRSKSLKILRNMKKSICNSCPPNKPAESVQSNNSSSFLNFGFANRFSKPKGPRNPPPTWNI
Description: Inhibition of LYP (unknown origin) at 25 uM using pNPP as substrate relative to control.

In series [2] the target is T1, Tyrosine-protein phosphatase non-receptor type 22. As to the kind of experiment: Inhibition of LYP (unknown origin) using pNPP as substrate.
For series [3], the target named is T2, Tyrosine-protein phosphatase non-receptor type 12 (Homo sapiens, UniProt Q05209).
T2 sequence (Q05209 whole entry): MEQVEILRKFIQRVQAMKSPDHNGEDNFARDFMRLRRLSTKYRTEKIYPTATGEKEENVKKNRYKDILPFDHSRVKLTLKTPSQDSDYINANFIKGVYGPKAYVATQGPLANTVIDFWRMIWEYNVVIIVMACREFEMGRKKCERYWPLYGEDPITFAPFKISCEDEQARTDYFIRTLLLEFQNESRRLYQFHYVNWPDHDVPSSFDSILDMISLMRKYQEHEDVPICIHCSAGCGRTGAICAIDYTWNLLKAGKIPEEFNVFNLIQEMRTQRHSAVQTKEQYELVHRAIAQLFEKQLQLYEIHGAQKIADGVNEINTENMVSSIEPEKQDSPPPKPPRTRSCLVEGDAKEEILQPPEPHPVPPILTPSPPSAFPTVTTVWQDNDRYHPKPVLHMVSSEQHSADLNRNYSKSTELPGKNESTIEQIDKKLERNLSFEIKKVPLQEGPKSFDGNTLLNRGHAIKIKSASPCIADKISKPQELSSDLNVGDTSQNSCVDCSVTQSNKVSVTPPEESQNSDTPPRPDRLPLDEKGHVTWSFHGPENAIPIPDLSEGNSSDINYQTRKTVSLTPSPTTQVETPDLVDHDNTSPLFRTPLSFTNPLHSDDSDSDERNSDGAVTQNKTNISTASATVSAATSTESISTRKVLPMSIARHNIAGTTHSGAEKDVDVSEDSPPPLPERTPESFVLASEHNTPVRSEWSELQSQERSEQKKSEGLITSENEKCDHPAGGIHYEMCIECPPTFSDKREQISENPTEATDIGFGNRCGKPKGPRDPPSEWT
Description: Inhibition of PTP-PEST (unknown origin). The essentials:
(§1)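 Inhibition of the PTP panel, run in three independent experiments. Values are the average of the individual means ± SD.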

Series [4] concerns the target T3, Tyrosine-protein phosphatase non-receptor type 1 (Homo sapiens, UniProt P18031).
T3 sequence (P18031 whole entry): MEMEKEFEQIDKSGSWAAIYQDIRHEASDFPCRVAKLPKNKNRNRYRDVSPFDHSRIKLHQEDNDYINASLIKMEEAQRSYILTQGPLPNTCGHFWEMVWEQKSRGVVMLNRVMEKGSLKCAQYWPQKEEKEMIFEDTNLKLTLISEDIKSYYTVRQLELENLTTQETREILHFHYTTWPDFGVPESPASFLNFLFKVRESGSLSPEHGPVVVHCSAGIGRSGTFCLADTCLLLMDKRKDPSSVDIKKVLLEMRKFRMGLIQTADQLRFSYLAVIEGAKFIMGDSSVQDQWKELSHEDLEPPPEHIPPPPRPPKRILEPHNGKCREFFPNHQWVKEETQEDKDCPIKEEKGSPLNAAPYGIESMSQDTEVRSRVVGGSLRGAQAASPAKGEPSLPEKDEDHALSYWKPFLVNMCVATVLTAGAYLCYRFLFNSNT
As to the kind of experiment: Inhibition of human PTP1B. The essentials: as §1

Series [5] deals with T4, Low molecular weight protein-tyrosine phosphatase A (Mycobacterium tuberculosis, UniProt P9WIA1).
T4 sequence (P9WIA1 whole entry): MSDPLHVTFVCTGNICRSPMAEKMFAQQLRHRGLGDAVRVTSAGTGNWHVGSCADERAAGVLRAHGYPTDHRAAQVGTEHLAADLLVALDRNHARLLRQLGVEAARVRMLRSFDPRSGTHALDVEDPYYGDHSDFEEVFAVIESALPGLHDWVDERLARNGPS
Description: Inhibition of Mycobacterium tuberculosis PtpA. The gist of the method:
as §1

In series [6] the target is T5, Phosphotyrosine protein phosphatase (Mycobacterium tuberculosis, UniProt A0A045ISB3).
T5 sequence (A0A045ISB3 whole entry): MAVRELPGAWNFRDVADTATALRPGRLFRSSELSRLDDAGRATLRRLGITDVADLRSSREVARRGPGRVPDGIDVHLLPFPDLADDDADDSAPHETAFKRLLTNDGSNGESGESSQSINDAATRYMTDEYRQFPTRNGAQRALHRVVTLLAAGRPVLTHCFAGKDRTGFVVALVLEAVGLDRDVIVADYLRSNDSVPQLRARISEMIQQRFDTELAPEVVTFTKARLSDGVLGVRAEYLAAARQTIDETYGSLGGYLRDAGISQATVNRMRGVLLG
As to the kind of experiment: Inhibition of Mycobacterium tuberculosis PtpB. The gist of the method:
as §1

Series [7] has as its target T1, Tyrosine-protein phosphatase non-receptor type 22. As to the kind of experiment: Competitive inhibition of LYP (unknown origin) assessed as inhibition constant using varying level of pNPP as substrate by Lineweaver-Burk plot analysis.
The target in series [8] is T2, Tyrosine-protein phosphatase non-receptor type 12. Description: Competitive inhibition of PTP-PEST (unknown origin) assessed as inhibition constant using varying level of pNPP as substrate by Lineweaver-Burk plot analysis.
Series [9] concerns the target T3, Tyrosine-protein phosphatase non-receptor type 1. Description: Non-competitive inhibition of human PTP1B assessed as inhibition constant using varying level of pNPP as substrate by Lineweaver-Burk plot analysis.
The target in series [10] is T4, Low molecular weight protein-tyrosine phosphatase A. Description: Non-competitive inhibition of Mycobacterium tuberculosis PtpA assessed as inhibition constant using varying level of pNPP as substrate by Lineweaver-Burk plot analysis.
The target in series [11] is T5, Phosphotyrosine protein phosphatase. Description: Competitive inhibition of Mycobacterium tuberculosis PtpB assessed as inhibition constant using varying level of pNPP as substrate by Lineweaver-Burk plot analysis.
The target in series [12] is T6, Tyrosine-protein phosphatase YopH (Yersinia enterocolitica, UniProt P15273). Description: Inhibition of Yersinia enterocolitica YopH. The gist of the method: as §1
T6 sequence (P15273 whole entry): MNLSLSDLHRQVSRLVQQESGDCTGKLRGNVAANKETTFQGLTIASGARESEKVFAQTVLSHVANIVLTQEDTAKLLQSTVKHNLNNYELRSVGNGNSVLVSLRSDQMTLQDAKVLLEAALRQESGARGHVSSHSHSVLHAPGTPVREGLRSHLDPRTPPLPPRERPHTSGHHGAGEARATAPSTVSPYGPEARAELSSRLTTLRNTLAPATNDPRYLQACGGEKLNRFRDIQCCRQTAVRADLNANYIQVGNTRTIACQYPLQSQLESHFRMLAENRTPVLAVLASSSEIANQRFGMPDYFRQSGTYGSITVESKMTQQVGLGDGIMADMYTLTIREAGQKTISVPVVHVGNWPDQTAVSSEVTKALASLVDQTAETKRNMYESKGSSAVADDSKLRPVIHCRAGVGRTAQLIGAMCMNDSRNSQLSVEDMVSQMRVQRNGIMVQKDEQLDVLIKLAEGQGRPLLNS
Series [13] addresses T6, Tyrosine-protein phosphatase YopH. As to the kind of experiment: Non-competitive inhibition of Yersinia enterocolitica YopH assessed as inhibition constant using varying level of pNPP as substrate by Lineweaver-Burk plot analysis.
Series [14] in a line: Selectivity index, ratio of IC50 for PTP-PEST (unknown origin) to IC50 for LYP (unknown origin) using pNPP as substrate. The following applies: human.
Series [15] is described as follows: Selectivity index, ratio of IC50 for human PTP1B to IC50 for LYP (unknown origin) using pNPP as substrate.
Series [16] can be described thus: Selectivity index, ratio of IC50 for Mycobacterium tuberculosis PtpA to IC50 for LYP (unknown origin) using pNPP as substrate.
Series [17] in a line: Selectivity index, ratio of IC50 for Mycobacterium tuberculosis PtpB to IC50 for LYP (unknown origin) using pNPP as substrate.
Series [18] can be described thus: Selectivity index, ratio of IC50 for Yersinia enterocolitica YopH to IC50 for LYP (unknown origin) using pNPP as substrate.
For series [19], the target named is T1, Tyrosine-protein phosphatase non-receptor type 22. As to the kind of experiment: Reversible inhibition of LYP (unknown origin) assessed as enzyme recovery activity by dilution assay relative to control. Set-up: scale not given: the % may be the effect or the level left. The essentials:
(§2)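 Reversibility tested by preincubation and dilution: enzyme preincubated with inhibitor, then diluted, and recovered phosphatase activity expressed as a percentage of control.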

Series [20] has as its target T2, Tyrosine-protein phosphatase non-receptor type 12. Description: Reversible inhibition of PTP-PEST (unknown origin) assessed as enzyme recovery activity by dilution assay relative to control. Also on record: scale not given: the % may be the effect or the level left. The essentials:
as §2

For series [21], the target named is T7, Low molecular weight protein-tyrosine phosphatase A (Mycobacterium tuberculosis) (UniProt P9WIA1).
T7 sequence (whole entry): T4 sequence (P9WIA1 whole entry)
As to the kind of experiment: Reversible inhibition of Mycobacterium tuberculosis PtpA assessed as enzyme recovery activity by dilution assay relative to control. Set-up: scale not given: the % may be the effect or the level left. The essentials: as §2

Series [22] addresses T8, Phosphotyrosine protein phosphatase (Mycobacterium tuberculosis) (UniProt A0A045ISB3).
T8 sequence (whole entry): T5 sequence (A0A045ISB3 whole entry)
As to the kind of experiment: Reversible inhibition of Mycobacterium tuberculosis PtpB assessed as enzyme recovery activity by dilution assay relative to control. Also on record: scale not given: the % may be the effect or the level left. The essentials: as §2

Series [23] deals with T3, Tyrosine-protein phosphatase non-receptor type 1. As to the kind of experiment: Reversible inhibition of human PTP1B assessed as enzyme recovery activity by dilution assay relative to control. Also on record: scale not given: the % may be the effect or the level left. The gist of the method: as §2
Series [24] addresses Tyrosine-protein phosphatase YopH (Yersinia enterocolitica) (UniProt P15273). Description: Irreversible inhibition of Yersinia enterocolitica YopH assessed as enzyme recovery activity by dilution assay relative to control. Set-up: scale not given: the % may be the effect or the level left. The gist of the method:
as §2

Series [25] has the same target. As to the kind of experiment: Potency index, ratio of chicoric-acid IC50 to test compound IC50 for inhibition of Yersinia enterocolitica YopH.
Series [26] has the same target. Description: Binding affinity of Yersinia enterocolitica YopH assessed as structural changes in protein by measuring emission spectra by fluorescence assay. The essentials: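 Intrinsic fluorescence emission spectrum of YopH (λmax 328 nm) recorded in the presence of ligand; quenching and any shift in λmax monitored as the read-out for structural change.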
Series [27] shares this target. Description: Binding affinity of Yersinia enterocolitica YopH assessed as protein stabilization by measuring change in melting temperature by thermal denaturation assay. The gist of the method: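 YopH thermal denaturation profile recorded with and without ligand at 50 µM; melting temperature (Tm) compared between the two.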
In a further series the test system is Yersinia enterocolitica. Description: Antibacterial activity against Yersinia enterocolitica assessed as inhibition of bacterial growth at 8 to 250 uM after 48 hrs relative to control. In kind it is functional.

Activity calls are given as the source filed them. The calls are words filed in the database; no cut-off is given here.

In general, inhibition refers to how much of the control response was suppressed. By IC50 is commonly meant the concentration that gives 50% inhibition. The term Ki denotes the dissociation constant of the complex between target and ligand, obtained from inhibition or displacement. As usually defined, the ΔTm is the change in melting temperature against a reference sample.

Sequence of Tyrosine-protein phosphatase YopH (Yersinia enterocolitica) (P15273 whole entry): as above

In series [1], `COc1ccc(C(=O)/C=C/c2ccc(C(=O)O)cc2)cc1` gave an inhibition at 25 µM of 8.4%.

Regarding `O=C1COc2ccc(C(=O)/C=C/c3ccc(C(=O)O)cc3)cc2N1`, in series [1], 25 µM produced 33.2% inhibition.

Consider `O=C(O)c1ccc(/C=C/C(=O)c2cccc(O)c2)cc1`, for which testing at 25 µM in series [1] gave an inhibition of 7.9%.

The compound `O=C(O)c1ccc(/C=C/C(=O)c2cccc([N+](=O)[O-])c2)cc1` gave an inhibition at 25 µM in series [1] of 57.9%. Further, the IC50 in [2] is 11.5 µM; in [3], 10.9 µM; in [4], 3.2 µM; in [5], 3 µM; in series [6], 2.3 µM; in series [12], 2.6 µM. In addition, the Ki in series [7] worked out at 1.9 µM; in [8], 1 µM; in series [9], 1.4 µM; in [10] it was 0.8 µM; in [11], 0.4 µM; in series [13], 1 µM. For the same compound, the “Ratio IC50” value in [14] was determined as 0.94; in [15], 0.28; in [16], 0.26; in series [17], 0.19; in [18], 0.22; in series [25], 145. In addition, the Activity in series [19] was found to be 76%; in [20], 71%; in series [21], 76%; in series [22], 81%; in series [23], 45%; in series [24], 10%. Besides, the result in series [26] was inactive. Besides, the ΔTm in series [27] worked out at 1.5 °C. Further, in the series with Yersinia enterocolitica, the “inhibition (INH)” value is reported as 20%.

In series [1], `COc1cc(OC)cc(C(=O)/C=C/c2ccc(C(=O)O)cc2)c1` displayed an inhibition at 25 µM of 4.6%.
